The target in assay [1] is T1, Nociceptin receptor (Homo sapiens, UniProt P41146). The assay is described as follows: Displacement of [3H]N/OFQ from human NOP receptor expressed in HEK293 cells. The assay is classed as cell-based. For orientation: Loss of bound radioactivity is the signal in a displacement assay; it reports binding, not function.
Assay [2] concerns the target T1, Nociceptin receptor. Nature of the assay: Agonist activity at human NOP receptor expressed in HEK293 cells by [35S]GTPgammaS binding. In kind it is functional, cell-based. A general note: Binding of GTPγS marks nucleotide exchange on a G protein.
The target of assay [3] is T2, Mu-type opioid receptor (Homo sapiens, UniProt P35372). The assay is described as follows: Displacement of [3H]DAMGO from human mu opioid receptor expressed in CHOK1 cells. In kind it is cell-based, CHO-K1.
T2 sequence (P35372 whole entry): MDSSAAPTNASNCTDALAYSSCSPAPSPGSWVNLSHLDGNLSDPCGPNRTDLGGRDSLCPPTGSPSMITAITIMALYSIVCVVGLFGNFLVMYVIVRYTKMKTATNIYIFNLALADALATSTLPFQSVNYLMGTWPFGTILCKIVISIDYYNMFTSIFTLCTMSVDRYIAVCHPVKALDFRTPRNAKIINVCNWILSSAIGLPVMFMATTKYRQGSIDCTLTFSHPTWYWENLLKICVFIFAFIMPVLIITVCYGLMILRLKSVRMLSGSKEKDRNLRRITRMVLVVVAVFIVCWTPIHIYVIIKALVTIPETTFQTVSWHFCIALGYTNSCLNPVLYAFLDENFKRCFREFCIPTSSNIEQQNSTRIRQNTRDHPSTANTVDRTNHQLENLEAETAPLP
Another assay concerns Mus musculus. The assay is described as follows: Ex vivo receptor occupancy of NOP receptor in ddY mouse brain at 10 mg/kg, po after 1 hr by [3H]N/OFQ binding assay. In kind it is functional. The method, boiled down:
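Male ddY mice (5-6 week), water-deprived 24 h, dosed orally at 10 mg/kg in 0.1% methylcellulose. Brain removed 1 h later; cerebellum and medulla discarded, membranes prepared at 4 °C. Membranes (160 µg protein) incubated with 0.3 nM [3H]N/OFQ, 30 min, 25 °C; filtration read-out. Nonspecific binding with 1 µM N/OFQ. Occupancy is inhibition of specific binding versus vehicle-treated mice, three mice, mean ± SEM.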

Assay [4] has as its target T2, Mu-type opioid receptor. Nature of the assay: Agonist activity at human mu opioid receptor expressed in CHOK1 cells by [35S]GTPgammaS binding. The assay is classed as functional, cell-based, CHO-K1.
Assay [5] concerns the target T3, Kappa-type opioid receptor (Homo sapiens, UniProt P41145). Nature of the assay: Displacement of [3H]enadoline from human kappa opioid receptor expressed in HEK293 cells. The assay is classed as cell-based.
In assay [6] the target is T3, Kappa-type opioid receptor. Nature of the assay: Agonist activity at human kappa opioid receptor expressed in HEK293 cells by [35S]GTPgammaS binding. In kind it is functional, cell-based.
The target of assay [7] is T4, Delta-type opioid receptor (Homo sapiens, UniProt P41143). Nature of the assay: Agonist activity at human delta opioid receptor expressed in CHOK1 cells by [35S]GTPgammaS binding. In kind it is functional, cell-based, CHO-K1.
T4 sequence (P41143 whole entry): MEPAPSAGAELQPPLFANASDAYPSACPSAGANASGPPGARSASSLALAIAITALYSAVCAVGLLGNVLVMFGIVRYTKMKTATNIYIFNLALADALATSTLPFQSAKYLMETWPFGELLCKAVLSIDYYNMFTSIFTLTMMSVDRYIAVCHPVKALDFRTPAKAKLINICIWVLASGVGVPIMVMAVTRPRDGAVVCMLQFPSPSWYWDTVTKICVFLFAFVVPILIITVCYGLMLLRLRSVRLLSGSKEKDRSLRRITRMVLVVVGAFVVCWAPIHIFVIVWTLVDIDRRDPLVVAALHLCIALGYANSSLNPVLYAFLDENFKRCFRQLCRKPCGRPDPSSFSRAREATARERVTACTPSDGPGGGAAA
Assay [8] deals with T4, Delta-type opioid receptor. Nature of the assay: Displacement of [3H]DPDPE from human delta opioid receptor expressed in CHOK1 cells. In kind it is cell-based, CHO-K1.
In assay [9] the target is T4, Delta-type opioid receptor. The assay is described as follows: Displacement of [3H]DPDPE from human delta opioid receptor expressed in CHOK1 cells at 1 uM. The assay is classed as cell-based. The conditions noted are these: CHO-K1.

SMILES strings stand for the structures.

T1 sequence (P41146 whole entry): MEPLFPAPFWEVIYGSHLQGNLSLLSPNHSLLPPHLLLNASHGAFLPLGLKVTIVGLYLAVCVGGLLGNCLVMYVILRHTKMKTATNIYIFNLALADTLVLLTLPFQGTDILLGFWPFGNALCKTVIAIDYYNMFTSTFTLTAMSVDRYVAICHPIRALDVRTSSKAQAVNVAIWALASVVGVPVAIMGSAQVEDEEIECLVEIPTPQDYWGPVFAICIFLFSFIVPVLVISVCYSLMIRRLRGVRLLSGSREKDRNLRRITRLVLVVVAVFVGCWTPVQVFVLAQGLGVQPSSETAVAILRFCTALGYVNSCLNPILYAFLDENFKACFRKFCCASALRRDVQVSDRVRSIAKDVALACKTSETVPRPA
T3 sequence (P41145 whole entry): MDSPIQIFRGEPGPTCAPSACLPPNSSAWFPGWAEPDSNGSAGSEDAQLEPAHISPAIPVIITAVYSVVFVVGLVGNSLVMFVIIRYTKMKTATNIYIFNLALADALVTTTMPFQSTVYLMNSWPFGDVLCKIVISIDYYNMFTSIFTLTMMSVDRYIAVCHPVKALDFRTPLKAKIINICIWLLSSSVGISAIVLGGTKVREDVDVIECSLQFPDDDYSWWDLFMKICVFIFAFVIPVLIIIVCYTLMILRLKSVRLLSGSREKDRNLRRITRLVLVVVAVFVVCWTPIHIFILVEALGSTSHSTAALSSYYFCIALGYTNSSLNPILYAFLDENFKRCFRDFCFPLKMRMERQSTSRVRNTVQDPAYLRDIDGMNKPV

For `CC1(N2CCC(n3c(-c4cc5ccccc5o4)nc4ccccc43)CC2)CCCCCCC1`, the Ki on Nociceptin receptor [1] was determined as 0.53 nM; on Mu-type opioid receptor [3], 102 nM. The EC50 was determined as 3.1 nM on Nociceptin receptor [2] and 3670 nM at Mu-type opioid receptor [4]. Also, the Activity in the assay with Mus musculus turned out to be 34%.

As to `CN1CCC[C@@H](c2nc3ccccc3n2C2CCN(C3(C)CCCCCCC3)CC2)C1`, the Ki in assay [5] was 25 nM; at Nociceptin receptor [1], 0.2 nM; in assay [8], over 500 nM; at Mu-type opioid receptor [3], 3.7 nM. The EC50 worked out at 70 nM in assay [6], 2190 nM in [7], 1.4 nM on Nociceptin receptor [2] and 67 nM at Mu-type opioid receptor [4]. Also, the Activity in the assay on Mus musculus is 61%.

With `CN1CCC[C@H](c2nc3ccccc3n2C2CCN(C3(C)CCCCCCC3)CC2)C1`, the Ki in assay [5] worked out at 10 nM; on Nociceptin receptor [1] it was 0.24 nM; in [8] it was 110 nM; on Mu-type opioid receptor [3] it was 11 nM. For the same molecule, the EC50 in assay [6] was 13 nM; in assay [7] it was 389 nM; at Nociceptin receptor [2], 1.6 nM; at Mu-type opioid receptor [4], 71 nM.

Turning to `CC1(N2CCC(n3c(-c4ccc(F)c(Cl)c4)nc4ccccc43)CC2)CCCCCCC1`, the Ki at Mu-type opioid receptor [3] came out at 45 nM. For the same molecule, the Activity in the assay with Mus musculus was 31%. In addition, it took 759 nM to reach a half-maximal effect at Mu-type opioid receptor [4] (EC50).

For the molecule `CC1(N2CCC(n3c(-c4cccc(CN)c4)nc4ccccc43)CC2)CCCCCCC1`, the results for the inhibition constant Ki (in [5]; in assay [8]; on Mu-type opioid receptor [3]) were 72 nM, 140 nM and 20 nM, respectively. Further, the EC50 in [6] was found to be 154 nM; at Mu-type opioid receptor [4], 340 nM. Besides, the Activity in the assay with Mus musculus is 30%.

Take `CC1(N2CCC(n3c(-c4cccc(OCCO)c4)nc4ccccc43)CC2)CCCCCCC1`: the Ki worked out at 43 nM in [5], 0.3 nM at Nociceptin receptor [1], 9.5 nM in assay [8] and 11 nM on Mu-type opioid receptor [3]. For the same molecule, the EC50 was 48 nM in [6], 2.6 nM on Nociceptin receptor [2] and over 393 nM at Mu-type opioid receptor [4]. In addition, the Activity with Mus musculus amounted to 38%.

In the case of `CC1(N2CCC(n3c(-c4cccc(C(F)(F)F)c4)nc4ccccc43)CC2)CCCCCCC1`, the inhibitory constant (Ki) is 352 nM in assay [5], 0.63 nM on Nociceptin receptor [1], 58 nM in assay [8] and 65 nM at Mu-type opioid receptor [3]. Besides, the EC50 in [6] is 1580 nM; at Nociceptin receptor [2], 5.7 nM; at Mu-type opioid receptor [4], 10000 nM. For the same molecule, the Activity with Mus musculus turned out to be 3.2%.

Molecule `CC1(N2CCC(n3cnc4ccccc43)CC2)CCCCCCC1` registered a Ki at Mu-type opioid receptor [3] of 11 nM.

Consider `CC1CN(c2nc3ccccc3n2C2CCN(C3(C)CCCCCCC3)CC2)CC(C)N1` (configuration not stated), for which the Ki in [5] came to 15 nM; on Mu-type opioid receptor [3], 21 nM. The figures for the EC50 (in assay [6]; at Mu-type opioid receptor [4]) were 18 nM and 193 nM, respectively. For the same molecule, in assay [9], the Activity worked out at 29%.

Turning to `CC1(N2CCC(n3c([C@@H]4CCCNC4)nc4ccccc43)CC2)CCCCCCC1`, the Ki is 23.1 nM in assay [5] and over 667 nM in [8]. For the same molecule, the results for the EC50 in assay [6] and in assay [7] were 80 nM and 4700 nM, respectively. In the assay with Mus musculus, the Activity is 53%.

Turning to `CC1(N2CCC(n3c(-c4cccc(S(C)(=O)=O)c4)nc4ccccc43)CC2)CCCCCCC1`, the Ki on Nociceptin receptor [1] amounted to 0.15 nM; at Mu-type opioid receptor [3], 6.3 nM. Also, the EC50 on Nociceptin receptor [2] turned out to be 1.6 nM; at Mu-type opioid receptor [4] it was 288 nM. For the same molecule, in the assay with Mus musculus, the Activity is reported as 34%.

As for `CC1(N2CCC(n3c([C@H]4CCCNC4)nc4ccccc43)CC2)CCCCCCC1`, the Ki was 9.2 nM in [5] and 168 nM in assay [8]. Further, the EC50 was 8.4 nM in assay [6] and 514 nM in assay [7].

As to `CC1(N2CCC(n3c(-c4ccc5cc[nH]c5c4)nc4ccccc43)CC2)CCCCCCC1`, the Ki amounted to 1.7 nM on Nociceptin receptor [1] and 151 nM at Mu-type opioid receptor [3]. Besides, the EC50 at Nociceptin receptor [2] worked out at 13 nM; at Mu-type opioid receptor [4] it was 8630 nM. Moreover, the Activity in the assay with Mus musculus is listed as -10%.

The term Ki denotes the dissociation constant of the complex between target and ligand, obtained from inhibition or displacement. In general, EC50 refers to the midpoint of the concentration-response curve. Higher therefore signals a less potent agent.
